Screening results from PubChem BioAssay.
An excerpt weighted towards active compounds, which were near 4% of everything screened.
FGF22 binding – FGF22 (human) thermal shift binding | Q9HCT0 | recombinant FGF22 thermal shift, SYPRO orange fluorescence; percent of sucrose octasulfate shift, DMSO zero | activity (Tm shift, normalised), % at 9.99 µM | actives 1.5% (n = 340,000) | AID 651658;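 active = mean Tm shift, scaled 0 neutral to 100 positive control, at about 1.3% or above, every replicate too, limit read from the data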
C2C12 statin – suppression of simvastatin myotoxicity; rescue of ATP level, % at 7.49 µM; C2C12 myotubes + simvastatin, ATP luminescence, 48 h; scaled: DMSO 0, geranylgeraniol control 100; AID 602340; actives 0.78% (n = 330,000);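 active = mean ATP rescue above about 67%, or every replicate alone reaching that limit, limit read from the data, passing the limit was not always enough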;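 also: myotubes were challenged with 10 µM simvastatin during compound exposure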
FN deposition inh – fibronectin deposition inhibition | AH1F fibroblasts, Alexa488-fibronectin deposition fluorescence, overnight | inhibition, % at 12.6 µM | actives 0.086% (n = 350,000);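 active = mean inhibition across replicates of 30% or more, regardless of how many single replicates reach that level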;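 also: positive control wells lacked labelled fibronectin entirely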
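Test system: AH1F fibroblast monolayer depositing Alexa488-labelled fibronectin into matrix. Input: 10000 cells per well. Technique: fluorescence, ex 485 nm, em 525 nm. Buffer or medium: DMEM plus 2% serum, read in PBS. Timing: 1 h cell adhesion before compound, then overnight fibronectin incubation. Compound: single dose, pinned. Read-out basis: inhibition from reduced deposited-fibronectin fluorescence.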
SIRT5 block – inhibitors of human sirtuin-5 desuccinylase; Q9NXA8; Purified SirT5, succinyl-peptide AMC, trypsin-coupled fluorescence; inhibition, % at 15 µM; actives 1.1% (n = 330,000); AID 652115; in the data active = inhibition above about 15%
E-sel inducer – E-selectin induction on HUVECs. P16581. HUVEC E-selectin immunofluorescence imaging; normalized: neutral wells 0, TNF-alpha wells 100. activation, % at 7.58 µM. actives 0.37% (n = 260,000). AID 686992;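 active = mean E-selectin-positive cell signal at least 10% of the positive control, reached in at least 60% of replicates, without over 20% cell loss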
Target sequence (P16581 whole entry, looked up): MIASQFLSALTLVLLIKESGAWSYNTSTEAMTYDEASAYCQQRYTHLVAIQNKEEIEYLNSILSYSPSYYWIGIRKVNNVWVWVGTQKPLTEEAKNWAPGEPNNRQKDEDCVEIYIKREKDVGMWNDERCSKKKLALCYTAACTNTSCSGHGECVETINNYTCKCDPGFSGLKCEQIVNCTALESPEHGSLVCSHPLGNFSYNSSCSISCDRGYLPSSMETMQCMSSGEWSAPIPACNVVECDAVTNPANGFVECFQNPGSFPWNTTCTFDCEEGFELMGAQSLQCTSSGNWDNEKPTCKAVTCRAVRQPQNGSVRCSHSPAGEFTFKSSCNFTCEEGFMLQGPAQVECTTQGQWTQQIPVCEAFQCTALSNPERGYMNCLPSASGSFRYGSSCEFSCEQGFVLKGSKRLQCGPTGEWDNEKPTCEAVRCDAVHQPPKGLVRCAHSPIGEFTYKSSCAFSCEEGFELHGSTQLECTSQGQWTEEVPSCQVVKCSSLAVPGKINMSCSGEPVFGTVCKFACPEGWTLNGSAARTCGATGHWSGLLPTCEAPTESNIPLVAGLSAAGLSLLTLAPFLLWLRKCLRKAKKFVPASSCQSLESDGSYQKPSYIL
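Material: HUVEC primary endothelial cells; Amount: 3,000 cells per well; Dosing: single concentration; Medium: EGM-2 growth medium on 0.1% gelatin-coated wells; Read-out basis: percent E-selectin-positive cells; Signal: immunofluorescence imaging; Control set: TNF-alpha, DMSO.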
Ecoli rRNA inh – selective bacterial rRNA inhibition in E. coli | actives 1.6% (n = 350,000) | GFP signal change (wild-type ribosome), % (concentration not given with the values) | E. coli WT GFP vs humanized-ribosome RFP mutants, fluorescence, 24 h; hits give low values; DMSO median 0, no signal -100;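 active = significant combined selectivity score with lowered wild-type GFP, culture density cut under 30%, mutant RFP and density less affected; inactive = any of these conditions unmet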
* hit, by the source's call; . = no result given.

SMILES	FGF22 binding	C2C12 statin	FN deposition inh	SIRT5 block	E-sel inducer	Ecoli rRNA inh
CNC[C@H]1Oc2cc(C#CCN(C)C)ccc2S(=O)(=O)N([C@@H](C)CO)C[C@H]1C	0	4	5	-6	0	-1
Fc1ccc(-c2nc3ccc(Cl)cn3c2Cc2cccc(F)c2)cc1	0	-5	4	19*	.	.
C[C@H](CO)N1C[C@H](C)[C@H](CN(C)C(=O)NC2CCCCC2)Oc2c(NC(=O)Nc3ccc(F)cc3)cccc2C1=O	0	3	.	-2	-6	-5
Cc1noc(C)c1NC(=O)N(C)C[C@H]1OCCCC[C@H](C)Oc2ccc(NC(=O)NC3CCCCC3)cc2C(=O)N([C@H](C)CO)C[C@@H]1C	1	.	-8	-3	.	3
C[C@H](CO)N1C[C@H](C)[C@H](CN(C)Cc2ccc(-c3ccccc3)cc2)Oc2c(NS(=O)(=O)c3ccc(Cl)cc3)cccc2C1=O	0	10	0	-1	-6	3
C[C@@H]1CCCCO[C@@H](CN(C)C(=O)Nc2cccc3ccccc23)[C@H](C)CN([C@H](C)CO)C(=O)c2cc(NC(=O)c3ccncc3)ccc2O1	0	135*	.	7	0	-5
CN1C(=O)c2cc(NS(=O)(=O)c3ccc(Cl)cc3)ccc2OC[C@@H]2O[C@@H](CC(=O)N3CCc4ccccc4C3)CC[C@@H]21	.	40	-6	8	0	-4
CC1(C)Cc2c(sc3ncnc(NNC(=S)NCc4ccccc4)c23)CO1	-1	.	-20	-5	.	-34*
CN1C(=O)c2cc(NS(=O)(=O)c3ccc(Cl)cc3)ccc2OC[C@@H]2O[C@H](CC(=O)N3CCc4ccccc4C3)CC[C@H]21	.	109*	5	6	0	-4
CC(C)(C)c1ccc(OCC(=O)N/N=C/c2cc(Br)ccc2OC(=O)c2ccco2)cc1	.	135*	.	.	.	.
O=C(NCc1nc2ccccc2[nH]1)C1=C[C@H](c2ccc(Br)cc2)C[C@H](OCCCCO)O1	0	.	.	-1	.	.
COc1ccc(CN(C)C[C@H]2OCCCC[C@@H](C)Oc3ccc(NS(=O)(=O)c4c(C)noc4C)cc3C(=O)N([C@@H](C)CO)C[C@H]2C)cc1	0	.	.	-1	0	0
O=c1oc2ccccc2c(Nc2ccc(O)cc2)c1[N+](=O)[O-]	.	133*	.	.	.	.
CNC(=O)C[C@H]1CC[C@H]2[C@@H](COC[C@@H](O)CN2Cc2ccc(Cl)c(Cl)c2)O1	0	14	5	.	0	-11
COc1ccc(-c2ccc([C@@H]3[C@H](CO)N4CCCCN(C(=O)NC(C)C)C[C@@H]34)cc2)cc1	0	-5	.	0	0	5
CCn1c(CNc2cccc(C(F)(F)F)c2)n[nH]c1=S	43*	.	3	-1	0	3
C[C@@H]1CCCCO[C@H](CN(C)S(=O)(=O)c2ccc(Cl)cc2)[C@@H](C)CN([C@H](C)CO)C(=O)c2cc(NC(=O)CCCN(C)C)ccc2O1	0	13	.	-4	0	2
Cc1ccc(-c2cn(-c3ccc(OC(F)F)cc3)c3[n+]2CCCCC3)cc1	.	-56	-4	-1	0	-36*
CNC[C@H]1Oc2ccc(N(C)C)cc2CC(=O)N([C@@H](C)CO)C[C@H]1C	0	-42	-2	3	.	8
O=C(C[C@H]1CC[C@H]2[C@@H](COC[C@@H](O)CN2C(=O)c2ccccc2)O1)NCc1cccc(F)c1	0	-2	-6	-3	0	2
COc1ccc(CN(C)C[C@H]2Oc3ccc(NC(=O)c4ccncc4)cc3C(=O)N([C@H](C)CO)C[C@@H]2C)cc1	0	-1	.	-1	47*	-4
CCOC(=O)c1sc(NC(=O)CN2C(=O)C3CC=CCC3C2=O)nc1C (centres undefined)	0	-6	-4	0	151*	-1
Cc1noc(C)c1S(=O)(=O)Nc1ccc2c(c1)C(=O)N([C@@H](C)CO)C[C@H](C)[C@H](CN(C)C(=O)NC1CCCCC1)OCCCC[C@@H](C)O2	-1	45	.	-3	0	-1
O=C(CCC1COc2ccccc2O1)Nc1ccccn1 (centres undefined)	.	155*	.	.	.	.
COc1ccc(NC(=O)COc2ccc(C(=O)OCC(=O)N(C(C)C)C(C)C)cc2OC)cc1	0	8	-2	-3	.	-27*
SMILES	FGF22 binding	C2C12 statin	FN deposition inh	SIRT5 block	E-sel inducer	Ecoli rRNA inh
O=C(c1cc(COc2c(F)cccc2F)on1)N1C[C@H]2CC[C@H]1C2	0	1	7	-2	0	-20*
Cc1ccc(-c2ccc3c(c2)O[C@@H](CN(C)C(=O)C2CCCCC2)[C@@H](C)CN([C@H](C)CO)S3(=O)=O)cc1	.	0	-16	.	0	0
CCCN1C[C@H](C)[C@H](OC)CN(C)C(=O)c2cc(NC(=O)C3CCOCC3)ccc2OC[C@H]1C	0	8	-6	-2	0	0
O=C(O)c1cccc(Nc2nc(C(F)(F)F)nc3ccccc23)c1	2.0*	.	2	2	-4	-30
C[C@H]1C/C=C\C[C@H](c2ccc3c(c2)OCO3)NC(=O)[C@H](c2ccccc2)CC(=O)N1	.	.	-8	.	.	2
O=C(Nc1ccc2c(c1)OCO2)c1ccc(Cl)c(S(=O)(=O)N2CCOCC2)c1	0	1	-1	0	.	-3
COc1ccc(-c2nn(-c3ccccc3)cc2/C=C/C(=O)N2CCOCC2)cc1OC	0	-15	-12	1	.	-24*
Cc1ccc2oc(C(=O)N(CCO)Cc3ccccc3)c(C)c2c1	0	11	-3	-1	0	-17*
O=[N+]([O-])c1ccc(N=Nc2ccc(O)cc2O)cc1	.	-28	-2	.	.	.
O=c1cccc2n1Cc1cc3ccccc3nc1-2	44*	10	2	-101	0	-11
C=C(C)Cn1c(=S)[nH]c2ccccc2c1=O	.	144*	4	.	0	.
COc1ccc(S(=O)(=O)N(C)C[C@@H]2Oc3ccc(NC(=O)Cc4ccccc4)cc3C(=O)N([C@H](C)CO)C[C@H]2C)cc1	0	-7	1	-1	0	-4
c1ccc2c(c1)CCN(Cc1nnnn1Cc1ccc3c(c1)OCO3)C2	.	125*	.	.	.	.
CC(C)NC(=S)NNc1ncnc2sc3c(c12)CC(C)(C)OC3	.	-8	7	-3	0	10
CCCCn1nc(C(=O)NCC2COc3ccccc3O2)c2ccccc2c1=O (centres undefined)	0	-4	-5	0	0	-36*
COc1ccc(S(=O)(=O)N(C)C[C@H]2Oc3ccc(NS(=O)(=O)c4ccc(Cl)cc4)cc3CC(=O)N([C@H](C)CO)C[C@H]2C)cc1	0	-2	3	.	0	-4
C[C@H]1CCn2cc(nn2)COCCNC1=O	.	.	-6	.	.	1
O=S(=O)(c1ccc(Cl)cc1)N1CCN=C1SCc1cccnc1	0	.	3	0	0	-3
COc1ccc2nc(-n3c(O)c(C4=c5ccccc5=NC4=O)[nH]c3=S)sc2c1	0	.	12	1	0	-44*
CN(C(=O)c1ccc(COc2ccccc2Cl)o1)c1ccccc1	0	3	-14	-6	0	-56
COc1ccc(C(CNC(=O)c2cccc(S(=O)(=O)N3CCc4ccccc43)c2)N(C)C)cc1 (centres undefined)	43*	5	-3	.	0	2
CCC(=O)N/C(N)=N/c1nc(C)c2cc(C)c(C)cc2n1	0	.	-2	18*	.	-8
